# Results from ChEMBL document CHEMBL2417361, “Investigation of acyclic uridine amide and 5'-amido nucleoside analogues as potential inhibitors of the Plasmodium falciparum dUTPase” (Bioorg Med Chem, 2013).
# Columns and labels:
# [1] = target: T1, Deoxyuridine 5'-triphosphate nucleotidohydrolase, mitochondrial (Homo sapiens, UniProt P33316); assay: Inhibition of recombinant human dUTPase expressed in Escherichia coli BL21 (DE3) using dUTP as substrate by spectrophotometric analysis
# T1 sequence (P33316 whole entry): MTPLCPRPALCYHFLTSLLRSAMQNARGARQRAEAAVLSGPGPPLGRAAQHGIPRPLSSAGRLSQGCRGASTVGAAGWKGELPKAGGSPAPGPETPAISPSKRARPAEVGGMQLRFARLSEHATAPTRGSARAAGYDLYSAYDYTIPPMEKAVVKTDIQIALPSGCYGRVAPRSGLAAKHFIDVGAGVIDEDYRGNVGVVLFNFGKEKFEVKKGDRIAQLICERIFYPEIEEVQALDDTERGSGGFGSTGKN
# Outline: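 Human enzyme expressed in IPTG-induced E. coli BL21(DE3) and purified like the parasite enzyme (phosphocellulose, then gel filtration, ≥96% pure). Hydrolysis after rapid mixing was read as proton release using a cresol red/bicine indicator pair (pH 8, 573 nm), with absorbance change kept within 0.1 units. Vmax and KMapp were fitted to the integrated Michaelis–Menten equation.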
# [2] = Inhibition of recombinant Plasmodium falciparum dUTPase expressed in Escherichia coli BL21 (DE3) using dUTP as substrate by spectrophotometric analysis
# Outline: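 Recombinant enzyme from IPTG-induced E. coli BL21(DE3), purified by phosphocellulose and gel filtration to ≥96% purity, stored in 10 mM bicine/5 mM MgCl2 pH 8. Stopped-flow mixing of 30 nM PfdUTPase with 50 µM dUTP, 5 mM MgCl2, 1 mg/mL BSA and 100 mM KCl. Proton release tracked with cresol red/bicine (pH 8) at 573 nm. Vmax and KMapp fitted by integrated Michaelis–Menten equation.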
# [3] = test system: L6; assay: Cytotoxicity against rat L6 cells after 72 hrs by Alamar Blue assay; type: cell-based; details: L6, 72 h
# Outline: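 Rat skeletal myoblast L6 line, with podophyllotoxin as control. EC50 is the mean of two independent assays.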
# [4] = Selectivity index, ratio of EC50 for rat L6 cells to EC50 for Plasmodium falciparum K1; type: toxicity, cell-based; details: read-out: Ratio EC50
# [5] = test system: Plasmodium falciparum; assay: Antiparasitic activity against chloroquine/pyrimethamine-resistant Plasmodium falciparum K1 infected in erythrocytes assessed as parasite growth inhibition after 48 hrs by [3H]-hypoxanthine incorporation assay; type: functional, organism-based
# [6] = Selectivity index, ratio of Ki for human dUTPase to Ki for recombinant Plasmodium falciparum dUTPase
Ki [1],Ratio Ki [6],Structure (SMILES),Ki [2],EC50 [3],selectivity ratio [4],EC50 [5]
1000 µM,,O=C(CCCn1ccc(=O)[nH]c1=O)NC(c1ccccc1)(c1ccccc1)c1ccccc1,,,,
1000 µM,,O=C(CCCn1ccc(=O)[nH]c1=O)NC(c1ccccc1)c1ccccc1,,,,
,,O=c1ccn([C@H]2C[C@H](O)[C@@H](CNC(c3ccccc3)(c3ccccc3)c3ccccc3)O2)c(=O)[nH]1,0.2 µM,,,
,,O=c1ccn(CCCCCCOC(c2ccccc2)(c2ccccc2)c2ccccc2)c(=O)[nH]1,,,19,
,,O=c1ccn(CCCOC(c2ccccc2)(c2ccccc2)c2ccccc2)c(=O)[nH]1,,,5,
1000 µM,,O=C(NCCCn1ccc(=O)[nH]c1=O)C(c1ccccc1)(c1ccccc1)c1ccccc1,,,,
1000 µM,56,O=C(c1ccccc1)n1c(=O)ccn(CCCNC(=O)C(c2ccccc2)(c2ccccc2)c2ccccc2)c1=O,> 100 µM,,,
,1,O=C(NCCCO)C(c1ccccc1)(c1ccccc1)c1ccccc1,,,,
1000 µM,400,O=C(O)CCCn1ccc(=O)[nH]c1=O,> 100 µM,,,
1000 µM,13,O=C(NCCCO)C(c1ccccc1)c1ccccc1,> 100 µM,,,
,,O=c1ccn(CCCCCCNC(c2ccccc2)(c2ccccc2)c2ccccc2)c(=O)[nH]1,,,36,
,,O=c1ccn(CCCCNC(c2ccccc2)(c2ccccc2)c2ccccc2)c(=O)[nH]1,,,9,

Structure (SMILES),Ki [1],Ratio Ki [6],Ki [2],EC50 [3],selectivity ratio [4],EC50 [5]
O=c1ccn(CCCCNC(c2ccccc2)c2ccccc2)c(=O)[nH]1,63 µM,,5.7 µM,99 µM,38,2.6 µM
O=c1ccn([C@H]2C[C@H](O)[C@@H](CNC(c3ccccc3)c3ccccc3)O2)c(=O)[nH]1,> 100 µM,,0.2 µM,> 229 µM,> 20,12 µM
O=c1ccn(CCCCOC(c2ccccc2)c2ccccc2)c(=O)[nH]1,49 µM,,0.5 µM,104 µM,7,14 µM
O=c1ccn(CCCNC(c2ccccc2)c2ccccc2)c(=O)[nH]1,10 µM,,5.7 µM,269 µM,49,5.5 µM
